Assay results pooled from the literature.
Each line is one published result; the experiments were not run side by side.
Melanocortin receptor 4: Melanocortin receptor 4 (Mus musculus, UniProt P56450)
Tspo: Translocator protein (Tspo, Rattus norvegicus, UniProt P16257)
GLP2R: Glucagon-like peptide 2 receptor (GLP2R, Homo sapiens, UniProt O95838)

`CSCC[C@H](NC(=O)[C@@H](NC(=O)[C@@H](N)Cc1ccc(O)cc1)C(C)C)C(=O)NCC(=O)O` has an EC50 of > 100 µM (Melanocortin receptor 4; reporter gene; agonist).
`O[C@@H]1[C@H](O)[C@@H]2C[C@@H]2[C@H]1n1cnc2c(NCCc3ccccc3)nc(C#Cc3ccccc3)nc21` has a Ki of > 10 µM (Tspo; ligand displacement; radioligand).
`O=C(OC[C@H]1OC[C@H](OC(=O)c2cc(O)c(O)c(O)c2)[C@@H](O)[C@@H]1O)c1cc(O)c(O)c(O)c1` has a Kd of 1180 nM (Replicase polyprotein 1ab, main protease (rep, Severe acute respiratory syndrome coronavirus 2, UniProt P0DTD1); binding; SPR).
With `N=C(N)NCCC[C@H](NC(=O)[C@H](CC(=O)O)NC(=O)[C@H](Cc1c[nH]c2ccccc12)NC(=O)[C@@H](N)CCCNC(=N)N)C(=O)N[C@@H](Cc1ccccc1)C(=O)NCC(=O)O` the EC50 was > 100 µM (Melanocortin receptor 4; reporter gene; agonist).
With `N#Cc1ccc(COc2cccc(C3CCN(Cc4nc5ccc(C(=O)O)cc5n4C[C@@H]4CCO4)CC3)n2)c(F)c1` the EC50 was > 20 µM (GLP2R; cAMP; agonist).
`CSCC[C@H](N)C(=O)NCC(=O)N[C@@H](Cc1c[nH]cn1)C(=O)N[C@@H](Cc1ccccc1)C(=O)N[C@@H](CCCNC(=N)N)C(=O)N[C@@H](Cc1c[nH]c2ccccc12)C(=O)O` gave an EC50 of 41.9 µM (Melanocortin receptor 4; reporter gene; agonist).
`CNc1nc(C#Cc2ccc(Cl)s2)nc2c1ncn2[C@H]1[C@H](O)[C@H](O)[C@]2(C(=O)O)C[C@H]12` has a Ki of > 10 µM (Tspo; ligand displacement; radioligand).
The EC50 of `N=C(N)NCCC[C@H](NC(=O)[C@H](CC(=O)O)NC(=O)[C@H](Cc1c[nH]c2ccccc12)NC(=O)[C@H](CCCNC(=N)N)NC(=O)[C@@H](N)Cc1ccccc1)C(=O)N[C@@H](Cc1ccccc1)C(=O)NCC(=O)O` is reported as 47.4 µM (Melanocortin receptor 4; reporter gene; agonist).
The Ki of `CNC(=O)[C@@]12C[C@@H]1[C@@H](n1cnc3c(NCc4cccc(Cl)c4)nc(Cl)nc31)[C@H](O)[C@@H]2O` is reported as > 10 µM (Tspo; ligand displacement; radioligand).
The Kd of `Cc1cc2nc3c(=O)[nH]c(=O)nc-3n(C[C@H](O)[C@H](O)[C@H](O)COP(=O)(O)OP(=O)(O)OC[C@H]3O[C@@H](n4cnc5c(N)ncnc54)[C@H](O)[C@@H]3O)c2cc1C` is reported as 641 nM (Dihydrolipoyl dehydrogenase, mitochondrial (DLD, Homo sapiens, UniProt P09622); binding; lysate).
The EC50 of `N=C(N)NCCC[C@H](NC(=O)[C@@H](N)CC(=O)O)C(=O)N[C@@H](Cc1ccccc1)C(=O)NCC(=O)O` is reported as > 100 µM (Melanocortin receptor 4; reporter gene; agonist).
With `CNC(=O)[C@@]12C[C@@H]1[C@@H](n1cnc3c(NC4CC4c4ccccc4)nc(C#Cc4ccccc4)nc31)[C@H](O)[C@@H]2O` (mixture of isomers) the Ki was > 10 µM (Tspo; ligand displacement; radioligand).
With `Cc1cnc(-c2ccc(-c3ccc(NC(=O)Nc4c(F)cc(F)cc4F)cc3F)c3c2C(=O)NC3)[nH]1` the Kd was 1 nM (High affinity nerve growth factor receptor (NTRK1, Homo sapiens, UniProt P04629); binding; competition with immobilised ligand).
`CNc1nc(C#Cc2ccc(Cl)s2)nc2c1ncn2[C@H]1[C@H](O)[C@H](O)[C@]2(C(=O)OCCc3ccccc3)C[C@H]12` has a Ki of > 10 µM (Tspo; ligand displacement; radioligand).
For `CC[C@H](C)[C@H](NC(=O)[C@H](Cc1ccccc1)NC(=O)[C@H](CCC(=O)O)NC(=O)[C@H](CCCCN)NC(=O)[C@H](C)NC(=O)[C@H](C)NC(=O)[C@H](CCC(N)=O)NC(=O)CNC(=O)[C@H](CCC(=O)O)NC(=O)[C@H](CC(C)C)NC(=O)[C@H](Cc1ccc(O)cc1)NC(=O)[C@H](CO)NC(=O)[C@H](CO)NC(=O)[C@@H](NC(=O)[C@H](CC(=O)O)NC(=O)[C@H](CO)NC(=O)[C@@H](NC(=O)[C@H](Cc1ccccc1)NC(=O)[C@@H](NC(=O)CNC(=O)[C@H](CCC(=O)O)NC(=O)[C@H](C)NC(=O)[C@@H](N)Cc1c[nH]cn1)[C@@H](C)O)[C@@H](C)O)C(C)C)C(=O)N[C@@H](C)C(=O)N[C@@H](Cc1c[nH]c2ccccc12)C(=O)N[C@@H](CC(C)C)C(=O)N[C@H](C(=O)N[C@@H](CCCCN)C(=O)NCC(=O)N[C@@H](CCCN=C(N)N)C(=O)NCC(=O)O)C(C)C`, the EC50 was > 1 µM (GLP2R; reporter gene; agonist; luciferase).
